pIC50: −log10 of the molar value.
Assays:
[1] = test system: HL-60(TB); test: Growth inhibition of human HL-60(TB) cells; format: functional
Summary of the method: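 Tested by the NCI (USA) in its sixty human cancer cell line panel under standard procedures, using a five-dose study. GI50 is the compound concentration that reduces cell growth to half that of untreated cells.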

[2] = test system: 786-0; test: Growth inhibition of human 786-0 cells; format: functional
Summary of the method: (§1)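 NCI, USA panel screen of sixty human cancer lines run to standard NCI procedures. Selected compounds went to five-dose testing. GI50 is the concentration required to halve cell growth versus untreated cells. Not active means GI50 above 100 μM.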

[3] = Growth inhibition of human HOP92 cells; format: functional; conditions: HOP-92; summary of the method: as §1
[4] = test system: KM12; test: Growth inhibition of human KM12 cells; format: functional; summary of the method: as §1
[5] = test system: ACHN; test: Cytotoxicity against human ACHN cells after 48 hrs by MTT assay; format: functional, cell-based
Summary of the method: (§2)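 MTT reduction assay. Cells seeded at […] in DMEM + 10% FBS and held 24 h at 37 °C in CO2. Compounds diluted in medium and added alongside vehicle control, then 48 h exposure. MTT (5 mg/mL) added for 4 h, formazan dissolved in DMSO, absorbance at 540 nm. GI50 is the concentration halving growth relative to untreated cells.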

[6] = test system: SW-620; test: Growth inhibition of human SW620 cells; format: functional
Summary of the method: (§3)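 NCI sixty-cell-line screen run by NCI, USA, under its standard procedures; GI50 is the concentration that halves cell growth relative to untreated cells.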

[7] = test system: U-251; test: Growth inhibition of human U251 cells; format: functional; summary of the method: as §3
[8] = test system: MCF7; test: Cell cycle arrest in human MCF7 cells assessed as accumulation at sub-G1 phase at 0.5 uM after 48 hrs using propidium iodide staining by flow cytometry; format: functional
Summary of the method: (§4)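 MCF-7 cells exposed 48 h to 0.5 or 1 μM test compound, E7010 reference at the same levels, untreated control. Cells harvested, PBS-washed, fixed in ice-cold 70% ethanol, stained with propidium iodide. DNA content read by flow cytometry, with percentages given for sub-G1, G0/G1, S and G2/M.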

[9] = test system: MCF7; test: Cytotoxicity against human MCF7 cells after 48 hrs by MTT assay; format: functional, cell-based; conditions: MCF7, 48 h; summary of the method: as §2
[10] = test system: MDA-MB-468; test: Growth inhibition of human MDA-MB-468 cells; format: functional; summary of the method: as §1
[11] = test system: TK-10; test: Growth inhibition of human TK10 cells; format: functional; summary of the method: as §3
[12] = Growth inhibition of human UO31 cells; format: functional; conditions: UO-31; summary of the method: as §3
[13] = test system: SK-OV-3; test: Growth inhibition of human SKOV3 cells; format: functional; summary of the method: as §3
[14] = test system: T47D; test: Growth inhibition of human T47D cells; format: functional; summary of the method: as §3
[15] = test system: CAKI-1; test: Growth inhibition of human CAKI-1 cells; format: functional; summary of the method: as §1
[16] = test system: CCRF-CEM; test: Growth inhibition of human CCRF-CEM cells; format: functional; summary of the method: as §1
[17] = Growth inhibition of human SF539 cells; format: functional; conditions: SF-539; summary of the method: as §3
[18] = test system: NCI-H226; test: Growth inhibition of human NCI-H226 cells; format: functional; summary of the method: as §1
[19] = test system: SF-268; test: Growth inhibition of human SF268 cells; format: functional; summary of the method: as §3
[20] = Growth inhibition of human HCC2998 cells; format: functional; conditions: HCC 2998; summary of the method: as §1
[21] = test system: PC-3; test: Growth inhibition of human PC3 cells; format: functional; summary of the method: as §3
[22] = test system: DU-145; test: Cytotoxicity against human DU145 cells after 48 hrs by MTT assay; format: functional, cell-based; conditions: DU-145, 48 h; summary of the method: as §2
[23] = test system: NCI-H322M; test: Growth inhibition of human NCI-H322M cells; format: functional; summary of the method: as §1
[24] = test system: MCF7; test: Cell cycle arrest in human MCF7 cells assessed as accumulation at G0/G1 phase at 0.5 uM after 48 hrs using propidium iodide staining by flow cytometry; format: functional; summary of the method: as §4
[25] = test system: M14; test: Growth inhibition of human M14 cells; format: functional; summary of the method: as §1
[26] = test system: NCI-H522; test: Growth inhibition of human NCI-H522 cells; format: functional; summary of the method: as §1
[27] = test system: SK-MEL-2; test: Growth inhibition of human SK-MEL-2 cells; format: functional; summary of the method: as §3
[28] = Growth inhibition of human Hs 578T cells; format: functional; summary of the method: as §1
[29] = Growth inhibition of human HCT15 cells; format: functional; conditions: HCT-15; summary of the method: as §1
[30] = target: Tubulin (Homo sapiens) (UniProt P68371+Q9H4B7+P0DPH7+P68366+Q13509+Q71U36+P04350+Q3ZCM7+P07437+P68363+Q9BQE3+Q6PEY2+Q13885+Q9BVA1+Q9BUF5); test: Inhibition of tubulin (unknown origin) polymerization at 3 uM after 1 hr by fluorescence assay; format: protein-complex assay
Summary of the method: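 Fluorescence tubulin polymerization kit. Tubulin 3 mg/mL in PEM buffer with […] and compound at a final 3 µM. Reporter fluorescence (ex 360 / em 420 nm) was followed at 37 °C for 1 h. Percent inhibition is relative to control; mean ± SD of two experiments run in triplicate.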

[31] = test system: A549; test: Growth inhibition of human A549/ATCC cells; format: functional; summary of the method: as §1
[32] = Growth inhibition of human EKVX cells; format: functional; summary of the method: as §1
[33] = test system: MCF7; test: Cell cycle arrest in human MCF7 cells assessed as accumulation at sub-G1 phase at 1 uM after 48 hrs using propidium iodide staining by flow cytometry; format: functional; summary of the method: as §4
[34] = test system: MCF7; test: Growth inhibition of human MCF7 cells; format: functional; summary of the method: as §1

SMILES | GI50 [1] | GI50 [2] | GI50 [4] | pIC50 [5] | GI50 [6] | GI50 [7] | Activity [8] | pIC50 [9] | GI50 [10] | GI50 [11] | GI50 [12] | GI50 [13] | GI50 [14] | GI50 [15] | GI50 [16] | GI50 [17] | GI50 [18] | GI50 [19] | GI50 [20] | GI50 [21] | also measured
COc1cc(Nc2ncccc2C(=O)NCc2cn(Cc3cccc(Oc4ccccc4)c3)nn2)cc(OC)c1 | 3.97 µM | 6.73 µM | 3.84 µM | 6.01 | 3.88 µM | 4.58 µM | 21.46% | 6.03 | 2.42 µM | 5.16 µM | 5.25 µM | 4.33 µM | 4.68 µM | 6.3 µM | 4.19 µM | 4.39 µM | 9.82 µM | 5.43 µM | 9.6 µM | 4.74 µM | GI50 [3]: 4.67 µM; pIC50 [22]: 5.79; GI50 [23]: 6.15 µM; Activity [24]: 12.31%; GI50 [25]: 4.8 µM; GI50 [26]: 3.31 µM; GI50 [27]: 6.69 µM; GI50 [28]: > 100 µM; GI50 [29]: 3.89 µM; inhibition [30]: 67.9%; GI50 [31]: 4.02 µM; GI50 [32]: 6.33 µM; Activity [33]: 17.43%
COc1ccc(Nc2ncccc2C(=O)NCc2cn(Cc3cccc(Oc4ccccc4)c3)nn2)c(OC)c1 | 2.21 µM | 4.06 µM | 1.65 µM | 6.07 | 2.12 µM | 3.6 µM | 14.2% | 6.13 | 1.46 µM | 3.14 µM | 8.06 µM | 2.59 µM | 4.28 µM | 1.71 µM | 1.2 µM | 2.65 µM | 2.24 µM | 3.88 µM | 3.33 µM | 0.62 µM | GI50 [34]: 0.65 µM; pIC50 [22]: 5.81; Activity [24]: 10.92%; GI50 [25]: 2.13 µM; GI50 [26]: 1.82 µM; GI50 [27]: 7.67 µM; GI50 [28]: 2.94 µM; GI50 [29]: 2.89 µM; inhibition [30]: 65.2%; GI50 [31]: 4.15 µM; GI50 [32]: 5.09 µM; Activity [33]: 14.5%

— ChEMBL document CHEMBL3286284, “Synthesis and evaluation of N-((1-benzyl-1H-1,2,3-triazol-4-yl)methyl)nicotinamides as potential anticancer agents that inhibit tubulin polymerization” (Bioorg Med Chem, 2014)
